Here are results for 15 compounds from ChEMBL document CHEMBL1250419, “An integrative in silico methodology for the identification of modulators of macrophage migration inhibitory factor (MIF) tautomerase activity” (Bioorg Med Chem, 2010).

Assay [1] has as its target T1, Macrophage migration inhibitory factor (Homo sapiens, UniProt P14174).
T1 sequence (P14174 whole entry): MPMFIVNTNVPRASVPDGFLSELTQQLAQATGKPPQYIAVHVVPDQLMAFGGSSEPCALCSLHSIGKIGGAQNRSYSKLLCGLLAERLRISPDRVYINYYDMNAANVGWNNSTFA
Description: Inhibition of human MIF tautomerase activity. The gist of the method: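 Wild-type human MIF (500 nM final) preincubated with compound for 2 h at room temperature over 24 nM–50 μM or 98–200 μM. Buffer: 50 mM potassium phosphate, 0.5 mM EDTA, pH 6, no detergent. Reaction started with 533 μM freshly made D-dopachrome methyl ester; end-point absorbance at 475 nm after 2 min. Triplicate runs; IC50 by nonlinear regression.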

For assay [2], the target named is T1, Macrophage migration inhibitory factor. The experiment in a line: Inhibition of human MIF tautomerase activity in presence of Triton X-100 as detergent. The gist of the method:
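Counter-screen for aggregation-based inhibition, with 0.1% v/v Triton X-100 in both buffer and enzyme stock. Wild-type human MIF (500 nM) preincubated with compound for 2 h at room temperature in 50 mM potassium phosphate, 0.5 mM EDTA, pH 6. 533 μM D-dopachrome methyl ester added; 475 nm end-point read at 2 min. IC50 by nonlinear regression.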

Assay [3] addresses T2, Macrophage migration inhibitory factor (Homo sapiens) (UniProt P14174).
T2 sequence (whole entry): T1 sequence (P14174 whole entry)
Description: Inhibition of human MIF tautomerase activity at 200 uM. In outline:
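Wild-type human MIF (500 nM) preincubated with compound at 200 μM for 2 h at room temperature in 50 mM potassium phosphate, 0.5 mM EDTA, pH 6. Reaction started with 533 μM fresh D-dopachrome methyl ester. Percent inhibition taken from absorbance at 475 nm 2 min after substrate addition.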

As usually defined, the IC50 is the concentration that inhibits the measured activity by half. Regarding `O=C(c1ccccc1)c1cc2ccc(O)cc2oc1=O`, half-maximal inhibition in assay [1] (IC50) required 64.2 µM.
`CCCCOC(=O)Sc1nc2ccccc2o1`: the IC50 in assay [2] stood at 0.15 µM; in assay [1] it was 0.08 µM.
Broadly, the inhibition is the drop in the measured response relative to a control, in per cent. In assay [3], `c1ccc(NCn2nnc3ccccc32)nc1` registered an inhibition of 69%.
As to `S=C(Nc1ccccc1)Nc1nncs1`, the IC50 was found to be 0.42 µM in assay [2] and 0.3 µM in assay [1].
In assay [1], `O=[N+]([O-])c1ccc(NCc2ccco2)c2nonc12` came in with an IC50 of 60.4 µM.
`O=Nc1c(-c2ccccc2)cc2ccccn12` registered an IC50 in assay [1] of 121 µM.
For `S=C(Nc1ccccn1)Nc1ccccc1Cl`, the IC50 in assay [2] came out at 1.01 µM; in assay [1], 1.04 µM.
The like results for `O=C(NOC(=O)c1ccccc1Br)c1ccc(Cl)cc1` were, in that order, 4.2 µM and 2.8 µM.
`O=[N+]([O-])c1cc(S(=O)(=O)C(F)(F)F)ccc1Sc1nnc(S)s1` yielded an IC50 in assay [1] of 9.5 µM.
Still for that read-out and setting: in the case of `Cc1ccc(C(=O)/C=C/Nc2ccc(F)cc2F)o1` it was 57.5 µM.
For `CC(=O)c1cc2ccc(O)cc2oc1=O`, the IC50 came out at 103 µM in assay [2] and 45.2 µM in assay [1].
The like results for `O=C(Oc1ccc(-c2ccccc2)nn1)c1cccs1` were, in that order, 0.05 µM and 0.05 µM.
For `CCOC(=O)/C(C#N)=C/c1ccc(O)cc1O` the same measures were 110 µM and 62.1 µM.
For `COC(=O)CSc1nnc(-c2cccs2)n1C` the same measures were 28.4 µM and 18.6 µM.
Regarding `COc1ccccc1C(=O)n1nnc2ccccc21`, the IC50 in assay [2] was determined as 12.2 µM; in assay [1], 6.9 µM.
